Calls of active or inactive are those of the source. The rule behind the calls is not given here.
Legend:
[1] = tested on: Candida albicans; test: Survival of Candida albicans at 11.6 uM in presence of 0.5 mM NaCl; format: functional
In short: (§1)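 Cells at 10⁶/ml in 10 mM sodium phosphate pH 7.4 supplemented with 0.5, 1, 5 or 25 mM CaCl₂, MgCl₂, NaCl or KCl; hBD-2 11.6 μM for 1 h at 30°C; colonies counted on YNB agar after 48 h at room temperature; survival relative to buffer-only cells; at least three independent experiments, mean ± SD.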

[2] = tested on: Candida albicans; test: Antimicrobial activity against Candida albicans at 11.6 uM in presence of 100 mM NaPB; format: functional
In short: (§2)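 YNB-grown C. albicans (CAF4-2) washed and resuspended at 10⁶ cells/ml in 10, 20, 50 or 100 mM sodium phosphate buffer pH 7.4; peptide 2.9 to 11.6 μM, 1 h at 30°C; 500-cell aliquots plated on YNB agar, 48 h room temperature; loss of viability = [1 − (treated/buffer-only colonies)] × 100; at least three independent experiments, mean ± SD.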

[3] = tested on: Candida albicans; test: Survival of Candida albicans at 11.6 uM in presence of 5 mM MgCl2; format: functional; in short: as §1
[4] = tested on: Candida albicans; test: Survival of Candida albicans at 11.6 uM in presence of 0.5 mM MgCl2; format: functional; in short: as §1
[5] = tested on: Candida albicans; test: Antimicrobial activity against Candida albicans at 11.6 uM in presence of 50 mM NaPB; format: functional; in short: as §2
[6] = tested on: Candida albicans; test: Survival of Candida albicans at 11.6 uM in presence of 0.5 mM KCl; format: functional; in short: as §1
[7] = tested on: Candida albicans; test: Cell death in Candida albicans CAF4-2 in presence of 1 mM NaN3 relative to control; format: functional
[8] = tested on: Nakaseomyces glabratus; test: Fungicidal activity against Candida glabrata 932474 at 11.6 uM; format: functional
In short: (§3)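 C. albicans CAF4-2 and C. glabrata 931010 or 932474 at 10⁶/ml in 10 mM sodium phosphate pH 7.4, exposed to one peptide concentration (Hst 5 31 μM, hBD-2 11.6 μM, hBD-3 0.8 μM); 500-cell aliquots plated on YNB agar for 48 h at room temperature; loss of viability versus buffer-only control; triplicate.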

[9] = tested on: Candida albicans; test: Survival of Candida albicans at 11.6 uM in presence of 5 mM CaCl2; format: functional; in short: as §1
[10] = tested on: Candida albicans; test: Fungicidal activity against Candida albicans CAF4-2 at 11.6 uM; format: functional; in short: as §3
[11] = tested on: Candida albicans; test: Survival of Candida albicans at 11.6 uM in presence of 0.5 mM CaCl2; format: functional; in short: as §1
[12] = tested on: Nakaseomyces glabratus; test: Fungicidal activity against Candida glabrata 931010 at 11.6 uM; format: functional; in short: as §3
[13] = tested on: Candida albicans; test: Antimicrobial activity against Candida albicans at 11.6 uM in presence of 20 mM NaPB; format: functional; in short: as §2
[14] = tested on: Candida albicans; test: Antimicrobial activity against Candida albicans at 11.6 uM in presence of 10 mM NaPB; format: functional; in short: as §2
[15] = tested on: Nakaseomyces glabratus; test: Fungicidal activity against Candida glabrata 932474 at 31 uM; format: functional
[16] = tested on: Nakaseomyces glabratus; test: Fungicidal activity against Candida glabrata 931010 at 31 uM; format: functional
[17] = tested on: Candida albicans; test: Induction of membrane permeabilization in Candida albicans assessed as calcein release at 32 uM after 90 min; format: functional
In short: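 Early-stationary yeast washed in 10 mM NaPB, loaded at 10⁷/ml with 5 μM (final) calcein-AM for 2 h at room temperature, then washed four times; 10⁶ cells given 0.8 μM hBD-3 or 32 μM Hst 5. Fluorescence (ex 485/em 530 nm) read every 5 min for 90 min. Percent release = (I_r − I_bkg)/(I_int − I_bkg) × 100, where I_int comes from boiling 10 min. Mean ± SD of three experiments.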

[18] = tested on: Candida albicans; test: Fungicidal activity against Candida albicans CAF4-2 at 31 uM; format: functional
[19] = tested on: Candida albicans; test: Induction of ATP efflux in Candida albicans CAF4-2 at 31 uM in presence of 1 mM sodium azide; format: functional, organism-based
In short: (§4)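 10⁴ C. albicans cells given 31 μM Hst 5 or 1 μM hBD-3, with or without 2 h pretreatment in 1 mM NaN₃. Extracellular ATP read by luminometry at 0, 5, 15, 30, 45 and 60 min. Values come from per-experiment ATP standard curves, as pmol ATP per 10⁴ cells.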

[20] = tested on: Candida albicans; test: Induction of ATP efflux in Candida albicans CAF4-2 at 31 uM; format: functional, organism-based; in short: as §4
[21] = tested on: Candida albicans; test: Induction of ATP efflux in Candida albicans CAF4-2 at 11.6 uM; format: functional, organism-based
In short: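 C. albicans CAF4-2 (10⁴ cells) mixed with peptide (Hst 5 31 μM, hBD-2 11.6 μM, hBD-3 1 μM), some cells pretreated 2 h with 1 mM NaN₃; extracellular ATP read by luminometry at 0, 5, 15, 30, 45 and 60 min; quantified against per-experiment ATP standard curves as pmol ATP per 10⁴ cells.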

[22] = tested on: Candida albicans; test: Induction of membrane permeabilization in Candida albicans assessed as calcein release at 11.6 uM after 90 min; format: functional
In short: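 Early-stationary C. albicans loaded with 5 μM (final) calcein-AM, 2 h room temperature, washed four times; 10⁶ cells with peptide, fluorescence (ex 485/em 530 nm) read every 5 min for 90 min; 100% from boiled cells (10 min), background from untreated cells; % release = (I_r − I_bkg)/(I_int − I_bkg) × 100; three independent experiments, mean ± SD.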

[23] = tested on: Candida albicans; test: Antimicrobial activity against Candida albicans at 1.0 uM in presence of 20 mM NaPB; format: functional
In short: (§5)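 YNB-grown yeast washed twice and resuspended at 10⁶ cells/ml in 10, 20, 50 or 100 mM sodium phosphate buffer, pH 7.4; peptide 0.2 to 1.0 μM for 1 h at 30°C. Diluted aliquots of 500 cells plated on YNB agar, 48 h at room temperature. Loss of viability = [1 − (treated colonies/buffer-only colonies)] × 100; at least three independent experiments.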

[24] = tested on: Candida albicans; test: Antimicrobial activity against Candida albicans at 1.0 uM in presence of 10 mM NaPB; format: functional; in short: as §5
[25] = tested on: Candida albicans; test: Cell death in Candida albicans CAF4-2 at <= 0.6 uM in the presence of 1 mM NaN3 relative to control; format: functional
[26] = tested on: Candida albicans; test: Cell death in Candida albicans CAF4-2 at >= 0.8 uM in presence of 1 mM NaN3 relative to control
[27] = tested on: Nakaseomyces glabratus; test: Fungicidal activity against Candida glabrata 931010 at 0.8 uM; format: functional
[28] = tested on: Nakaseomyces glabratus; test: Fungicidal activity against Candida glabrata 932474 at 0.8 uM; format: functional
[29] = tested on: Candida albicans; test: Fungicidal activity against Candida albicans CAF4-2 at 0.8 uM; format: functional
[30] = tested on: Candida albicans; test: Antimicrobial activity against Candida albicans at 1.0 uM in presence of 50 mM NaPB; format: functional; in short: as §5

Question: Which results are given for `CC[C@H](C)[C@H](NC(=O)CN)C(=O)NCC(=O)N[C@@H](CC(=O)O)C(=O)N1CCC[C@H]1C(=O)N[C@H](C(=O)N[C@H](C(=O)N[C@@H](CS)C(=O)N[C@@H](CC(C)C)C(=O)N[C@@H](CCCCN)C(=O)N[C@@H](CO)C(=O)NCC(=O)N[C@@H](C)C(=O)N[C@H](C(=O)N[C@@H](CS)C(=O)N[C@@H](Cc1cnc[nH]1)C(=O)N1CCC[C@H]1C(=O)N[C@H](C(=O)N[C@@H](Cc1ccccc1)C(=O)N[C@@H](CS)C(=O)N1CCC[C@H]1C(=O)N[C@@H](CCCNC(=N)N)C(=O)N[C@@H](CCCNC(=N)N)C(=O)N[C@@H](Cc1ccc(O)cc1)C(=O)N[C@@H](CCCCN)C(=O)N[C@@H](CCC(N)=O)C(=O)N[C@H](C(=O)NCC(=O)N[C@H](C(=O)N[C@@H](CS)C(=O)NCC(=O)N[C@@H](CC(C)C)C(=O)N1CCC[C@H]1C(=O)NCC(=O)N[C@H](C(=O)N[C@@H](CCCCN)C(=O)N[C@@H](CS)C(=O)N[C@@H](CS)C(=O)N[C@@H](CCCCN)C(=O)N[C@@H](CCCCN)C(=O)N1CCC[C@H]1C(=O)O)[C@@H](C)O)[C@@H](C)O)[C@@H](C)CC)C(C)C)[C@@H](C)CC)[C@@H](C)O)C(C)C`?
Answer: Activity [1]: 24%; Activity [2]: 24%; Activity [3]: 97.6%; Activity [4]: 58.4%; Activity [5]: 29%; Activity [6]: 18%; Activity [7]: 15%; Activity [8]: 89.6%; Activity [9]: 86%; Activity [10]: 95%; Activity [11]: 69%; Activity [12]: 20.2%; Activity [13]: 54%; Activity [14]: 95%

Question: With `C[C@H](NC(=O)[C@H](Cc1cnc[nH]1)NC(=O)[C@H](CO)NC(=O)[C@@H](N)CC(=O)O)C(=O)N[C@@H](CCCCN)C(=O)N[C@@H](CCCNC(=N)N)C(=O)N[C@@H](Cc1cnc[nH]1)C(=O)N[C@@H](Cc1cnc[nH]1)C(=O)NCC(=O)N[C@@H](Cc1ccc(O)cc1)C(=O)N[C@@H](CCCCN)C(=O)N[C@@H](CCCNC(=N)N)C(=O)N[C@@H](CCCCN)C(=O)N[C@@H](Cc1ccccc1)C(=O)N[C@@H](Cc1cnc[nH]1)C(=O)N[C@@H](CCC(=O)O)C(=O)N[C@@H](CCCCN)C(=O)N[C@@H](Cc1cnc[nH]1)C(=O)N[C@@H](Cc1cnc[nH]1)C(=O)N[C@@H](CO)C(=O)N[C@@H](Cc1cnc[nH]1)C(=O)N[C@@H](CCCNC(=N)N)C(=O)NCC(=O)N[C@@H](Cc1ccc(O)cc1)C(=O)O` [HISTATIN 5] as the molecule, how does the Activity [15] read?
Answer: 29.4%

Question: And the Activity [16]?
Answer: 12.2%

Question: What about the Activity [17] of the same molecule?
Answer: 11%

Question: What about the Activity [18] of the same molecule?
Answer: 97.5%

Question: What about the Activity [19] of the same molecule?
Answer: inactive

Question: What about the Activity [20] of the same molecule?
Answer: Active

Question: With `CC[C@H](C)[C@H](NC(=O)CN)C(=O)NCC(=O)N[C@@H](CC(=O)O)C(=O)N1CCC[C@H]1C(=O)N[C@H](C(=O)N[C@H](C(=O)N[C@@H](CS)C(=O)N[C@@H](CC(C)C)C(=O)N[C@@H](CCCCN)C(=O)N[C@@H](CO)C(=O)NCC(=O)N[C@@H](C)C(=O)N[C@H](C(=O)N[C@@H](CS)C(=O)N[C@@H](Cc1cnc[nH]1)C(=O)N1CCC[C@H]1C(=O)N[C@H](C(=O)N[C@@H](Cc1ccccc1)C(=O)N[C@@H](CS)C(=O)N1CCC[C@H]1C(=O)N[C@@H](CCCNC(=N)N)C(=O)N[C@@H](CCCNC(=N)N)C(=O)N[C@@H](Cc1ccc(O)cc1)C(=O)N[C@@H](CCCCN)C(=O)N[C@@H](CCC(N)=O)C(=O)N[C@H](C(=O)NCC(=O)N[C@H](C(=O)N[C@@H](CS)C(=O)NCC(=O)N[C@@H](CC(C)C)C(=O)N1CCC[C@H]1C(=O)NCC(=O)N[C@H](C(=O)N[C@@H](CCCCN)C(=O)N[C@@H](CS)C(=O)N[C@@H](CS)C(=O)N[C@@H](CCCCN)C(=O)N[C@@H](CCCCN)C(=O)N1CCC[C@H]1C(=O)O)[C@H](C)O)[C@H](C)O)[C@@H](C)CC)C(C)C)[C@@H](C)CC)[C@H](C)O)C(C)C` as the molecule, how does the Activity [21] read?
Answer: Active

Question: And the Activity [22]?
Answer: 10.3%

Question: `CC[C@H](C)[C@H](NC(=O)CN)C(=O)N[C@H](C(=O)N[C@@H](CC(N)=O)C(=O)N[C@H](C(=O)N[C@@H](CC(C)C)C(=O)N[C@@H](CCC(N)=O)C(=O)N[C@@H](CCCCN)C(=O)N[C@@H](Cc1ccc(O)cc1)C(=O)N[C@@H](Cc1ccc(O)cc1)C(=O)N[C@@H](CS)C(=O)N[C@@H](CCCNC(=N)N)C(=O)N[C@H](C(=O)N[C@@H](CCCNC(=N)N)C(=O)NCC(=O)NCC(=O)N[C@@H](CCCNC(=N)N)C(=O)N[C@@H](CS)C(=O)N[C@@H](C)C(=O)N[C@H](C(=O)N[C@@H](CC(C)C)C(=O)N[C@@H](CO)C(=O)N[C@@H](CS)C(=O)N[C@@H](CC(C)C)C(=O)N1CCC[C@H]1C(=O)N[C@@H](CCCCN)C(=O)N[C@@H](CCC(=O)O)C(=O)N[C@@H](CCC(=O)O)C(=O)N[C@@H](CCC(N)=O)C(=O)N[C@H](C(=O)NCC(=O)N[C@@H](CCCCN)C(=O)N[C@@H](CS)C(=O)N[C@@H](CO)C(=O)N[C@H](C(=O)N[C@@H](CCCNC(=N)N)C(=O)NCC(=O)N[C@@H](CCCNC(=N)N)C(=O)N[C@@H](CCCCN)C(=O)N[C@@H](CS)C(=O)N[C@@H](CS)C(=O)N[C@@H](CCCNC(=N)N)C(=O)N[C@@H](CCCNC(=N)N)C(=O)N[C@@H](CCCCN)C(=O)N[C@@H](CCCCN)C(=O)O)[C@@H](C)O)[C@@H](C)CC)C(C)C)C(C)C)[C@@H](C)O)[C@@H](C)CC` was tested. Which Activity [23] did it give?
Answer: 63%

Question: And the Activity [24]?
Answer: 98.2%

Question: What about the Activity [25] of the same molecule?
Answer: <10%

Question: And the Activity [26]?
Answer: 36%

Question: And the Activity [27]?
Answer: 11.5%

Question: What about the Activity [28] of the same molecule?
Answer: 53.2%

Question: What about the Activity [29] of the same molecule?
Answer: 98.2%

Question: What about the Activity [30] of the same molecule?
Answer: 18%
